Reference: ChEMBL document CHEMBL1133641, “A new class of potential chloroquine-resistance reversal agents for Plasmodia: syntheses and biological evaluation of 1-(3'-diethylaminopropyl)-3-(substituted phenylmethylene)pyrrolidines” (2000)
Activity calls are given as the source filed them. The rule behind the calls is not given here.

Legend:
Plasmodium yoelii [1] = test: In vivo resistance reversal agent in chloroquine-resistant Plasmodium yoelii nigerienses infected Swiss Albino mice (Mus musculus). Parasitemia observed on day 6-10 of treatment in Group IV;range is 80-70%; type: functional
Plasmodium yoelii [2] = test: In vivo antimalarial activity as MST of 1 week in chloroquine-resistant Plasmodium yoelii nigeriensis infected Swiss Albino mice (Mus musculus) at 15 mg/kg; type: functional
Plasmodium yoelii [3] = test: In vivo resistance reversal (control MST = 1 week) in chloroquine-resistant Plasmodium yoelii nigerienses infected Swiss Albino mice (Mus musculus); type: functional
Plasmodium berghei [4] = test: Evaluated for the Heme oxygenase (Values are mean +/- SD of 4 separate observations. Specific activity in nmol/h/mg protein) in chloroquine-sensitive Plasmodium berghei; type: functional
Method in brief: (§1)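 Mastomys carrying CQ-resistant P. berghei were dosed orally at 15 mg/kg for 10 days. Untreated CQ-resistant and CQ-sensitive parasites served as reference samples. Parasites were isolated by density-gradient centrifugation and saponin lysis. Heme oxygenase was followed as bilirubin formation in the post-mitochondrial fraction and expressed as nmol/h/mg protein.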

Plasmodium berghei [5] = test: Heme content in chloroquine-resistant Plasmodium berghei at 15 mg/kg for 10 days; type: functional
[6] = test system: Plasmodium yoelii nigeriensis; test: Hemozoin formation in chloroquine-resistant Plasmodium yoelii
[7] = target: T1, Glutathione S-transferase (Plasmodium yoelii yoelii) (UniProt Q7REH6); test: (§2) Inhibition of Glutathione S-transferase in Plasmodium yoelii nigeriensis isolated from infected mice (Mus musculus) (oral); type: functional; conditions: concentration not given here
T1 sequence (whole entry): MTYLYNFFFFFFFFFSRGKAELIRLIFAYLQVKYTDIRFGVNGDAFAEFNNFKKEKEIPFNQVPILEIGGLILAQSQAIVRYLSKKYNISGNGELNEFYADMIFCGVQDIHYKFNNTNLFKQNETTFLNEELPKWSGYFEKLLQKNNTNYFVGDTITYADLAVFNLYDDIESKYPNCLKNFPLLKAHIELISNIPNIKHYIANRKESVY
Method in brief: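 Mice infected with P. yoelii nigeriensis were dosed orally at 15 mg/kg body wt for 5 days. Parasites were then isolated from blood by density-gradient centrifugation and saponin lysis. Glutathione-S-transferase (and heme oxygenase) activity is given as % inhibition.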

Plasmodium yoelii [8] = test: Heme content in chloroquine-resistant Plasmodium yoelii; type: functional
Plasmodium berghei [9] = test: Heme content in chloroquine-sensitive Plasmodium berghei; type: functional
Plasmodium yoelii [10] = test: In vivo parasitaemia at day 17 in chloroquine-resistant Plasmodium yoelii nigeriensis infected Swiss Albino mice (Mus musculus); Not active; type: functional, organism-based
Plasmodium berghei [11] = test: (§3) In vivo pretreatment parasitemia in chloroquine-resistant Plasmodium berghei infected Mastomys coucha; range 4-5%; type: functional
Plasmodium yoelii [12] = test: In vivo antimalarial activity as MST of 1 week in chloroquine-resistant Plasmodium yoelii nigerienses infected Swiss Albino mice (Mus musculus) at 10 mg/kg chloroquine; type: functional
[13] = test system: Plasmodium yoelii nigeriensis; test: In Vitro inhibition of Heme Oxygenase in Cell-free parasite Plasmodium yoelii at concentration 10 uM; type: functional
Method in brief: (§4)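 Heme oxygenase activity was measured as bilirubin formation in a post-mitochondrial fraction. The parasite enzyme came from cell-free P. yoelii, isolated from infected blood by density gradient centrifugation and saponin lysis. The host enzyme came from infected liver. Compounds were tested at 10–100 µM and preincubated for 10 min before the reaction was started.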

[14] = test system: Plasmodium yoelii nigeriensis; test: Hemozoin formation in chloroquine-sensitive Plasmodium yoelii
Plasmodium berghei [15] = test: In vivo resistance reversal at day 10 in chloroquine-resistant Plasmodium berghei infected Mastomys coucha at 10 mg/kg; range 20-22; type: functional
Plasmodium yoelii [16] = test: (§5) In vivo antimalarial activity as pretreatment parasitemia in chloroquine-resistant Plasmodium yoelii nigerienses infected Swiss Albino mice (Mus musculus); range 1-2%; type: functional
Plasmodium berghei [17] = test: In vivo antimalarial activity as parasitemia at day 17 in chloroquine-resistant Plasmodium berghei infected Mastomys coucha treated to day 10; range 25-30%; type: functional
Plasmodium yoelii [18] = test: Evaluated for the Heme oxygenase in chloroquine-sensitive Plasmodium yoelii; type: functional
Plasmodium yoelii [19] = test: Heme content after 10 days in chloroquine-resistant Plasmodium yoelii at 15 mg/kg; type: functional
[20] = test system: Plasmodium yoelii nigeriensis; test: In Vitro inhibition of Heme Oxygenase in Cell-free parasite Plasmodium yoelii at concentration 50 uM; type: functional; method in brief: as §4
Plasmodium berghei [21] = test: In vivo antimalarial activity as parasitemia at day 17 in-chloroquine-resistant Plasmodium berghei infected Mastomys coucha treated to day 10; No inhibition; type: functional, organism-based
Plasmodium berghei [22] = test: In vivo antimalarial activity as parasitemia at day 10 in chloroquine-resistant Plasmodium berghei infected Mastomys coucha; range 20-22%; type: functional
Plasmodium berghei [23] = test: Heme content in chloroquine-resistant Plasmodium berghei; type: functional
Plasmodium berghei [24] = test: as §3; type: functional; remark: listed apart in the source
Plasmodium berghei [25] = test: Evaluated for the Heme oxygenase (Values are mean +/- SD of 4 separate observations. Specific activity in nmol/h/mg protein) in chloroquine-resistant Plasmodium berghei; type: functional; method in brief: as §1
Plasmodium yoelii [26] = test: Heme content in chloroquine-sensitive Plasmodium yoelii; type: functional
Plasmodium berghei [27] = test: In vivo antimalarial activity as parasitemia at day 10 in chloroquine-resistant Plasmodium berghei infected Mastomys coucha at 10 mg/kg; range 15-17%; type: functional
Plasmodium berghei [28] = test: In vivo resistance reversal at day 10 against chloroquine-resistant Plasmodium berghei infected Mastomys coucha at 10 mg/kg; range 20-22; type: functional
Plasmodium berghei [29] = test: In vivo resistance reversal after 1 month in chloroquine-resistant Plasmodium berghei infected Mastomys coucha at 15 mg/kg on day 10; No inhibition
Plasmodium yoelii [30] = test: In vivo antimalarial activity as parasitemia at days 6-10 in chloroquine-resistant Plasmodium yoelii nigerienses infected Swiss Albino mice (Mus musculus); range 70-80%; type: functional
Plasmodium berghei [31] = test: In vivo antimalarial activity as parasitaemia at day 17 in chloroquine-resistant Plasmodium berghei infected Mastomys coucha treated to day 10; range 25-30%; type: functional
[32] = test system: Plasmodium yoelii nigeriensis; test: In Vitro inhibition of Heme Oxygenase in Cell-free parasite Plasmodium yoelii at concentration 100 uM; type: functional; method in brief: as §4
Plasmodium berghei [33] = test: Hemozoin formation in chloroquine-sensitive Plasmodium berghei
Plasmodium yoelii [34] = test: (§6) In vivo antimalarial activity as parasitemia at day 17 in chloroquine-resistant Plasmodium yoelii nigerienses infected Swiss Albino mice (Mus musculus) treated at day 10; No survivors; type: functional, organism-based
Plasmodium yoelii [35] = test: In vivo antimalarial activity as parasitemia at day 6 in chloroquine-resistant Plasmodium yoelii nigerienses infected Swiss Albino mice (Mus musculus); range 70-80%; type: functional
Mus musculus [36] = species: Mus musculus; test: In Vitro inhibition of Heme Oxygenase in Plasmodium yoelii (host) at concentration 100 uM; type: functional
Method in brief: (§7)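 In vitro heme oxygenase, cell-free: post-mitochondrial fractions of P. yoelii parasites and of infected host liver. Test compounds at 10-100 µM were preincubated 10 min in the assay system before the enzyme reaction started. Activity was followed as bilirubin formation and expressed as % inhibition.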

Mus musculus [37] = species: Mus musculus; test: In Vitro inhibition of Heme Oxygenase in Plasmodium yoelii (host) at concentration 50 uM; type: functional; method in brief: as §7
Plasmodium berghei [38] = test: as §3; type: functional; remark: listed apart in the source
Plasmodium yoelii [39] = test: as §6; type: functional, organism-based; remark: listed apart in the source
Plasmodium yoelii [40] = test: Evaluated for the Heme oxygenase in chloroquine-resistant Plasmodium yoelii; type: functional
Plasmodium berghei [41] = test: In vivo antimalarial activity as parasitemia at day 10 in chloroquine-resistant Plasmodium berghei infected Mastomys coucha at 15 mg/kg; range 20-22%; type: functional
Plasmodium yoelii [42] = test: In vivo antimalarial activity as survivors after 1 month in chloroquine-resistant Plasmodium yoelii nigeriensis infected Swiss Albino mice (Mus musculus) at 15 mg/kg combined with 10 mg/kg chloroquine; type: functional
Plasmodium berghei [43] = test: In vivo antimalarial activity as parasitaemia at day 17 in chloroquine-resistant Plasmodium berghei infected Mastomys coucha treated to day 10; range >25-30%; type: functional
Plasmodium yoelii [44] = test: In vivo antimalarial activity as pretreatment parasitaemia in chloroquine-resistant Plasmodium yoelii nigeriensis infected Swiss Albino mice (Mus musculus); range 1-2%; type: functional
Plasmodium yoelii [45] = test: In vivo resistance reversal agent in chloroquine-resistant Plasmodium yoelii nigerienses infected Swiss Albino mice (Mus musculus). Parasitemia observed on day 6-10 of treatment in Group III NI denotes nil inhibition; type: functional, organism-based
Plasmodium berghei [46] = test: as §3; type: functional; remark: listed apart in the source
Plasmodium berghei [47] = test: Hemozoin formation in chloroquine-resistant Plasmodium berghei
Plasmodium yoelii [48] = test: Evaluated for the Heme oxygenase in chloroquine-resistant Plasmodium yoelii which is treated with 15 mg/kg body weight of compound for 10 days;NA denotes no activity; type: functional, organism-based; parameters: dose 15 mg/kg
Plasmodium berghei [49] = test: Hemozoin formation in chloroquine-resistant Plasmodium berghei at 15 mg/kg for 10 days
Plasmodium yoelii [50] = test: In vivo resistance reversal in chloroquine-resistant Plasmodium yoelii nigeriensis infected Swiss Albino mice (Mus musculus); range is 1-2%; type: functional
Plasmodium berghei [51] = test: In vivo resistance reversal at day 10 in chloroquine-resistant Plasmodium berghei infected Mastomys coucha at 10 mg/kg; range 20-22%; type: functional
[52] = test system: Plasmodium yoelii nigeriensis; test: Hemozoin formation in chloroquine-resistant Plasmodium yoelii at 15 mg/kg for 10 days
[53] = test system: Plasmodium yoelii nigeriensis; test: Inhibition of heme oxygenase in Plasmodium yoelii nigeriensis isolated from infected mice (Mus musculus) (oral); type: functional
Method in brief: (§8)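 Swiss albino mice carried P. yoelii nigeriensis tolerant to CQ up to 120 mg/kg. They received compound orally at 15 mg/kg body wt for 5 days. Parasites were then isolated from blood by density gradient centrifugation and saponin lysis, and enzyme inhibition was measured as percent inhibition.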

[54] = test system: Plasmodium yoelii nigeriensis; test: In Vitro inhibition of Heme Oxygenase in Cell-free parasite Plasmodium yoelii at concentration 10 uM;NI denotes nil inhibition; type: functional; method in brief: as §4
Plasmodium yoelii [55] = test: as §5; type: functional; remark: listed apart in the source
Plasmodium berghei [56] = test: Evaluated for the Heme oxygenase (Values are mean +/- SD of 4 separate observations. Specific activity in nmol/h/mg protein) in chloroquine-resistant Plasmodium berghei which is treated with 15 mg/kg body weight of compound for 10 days; NA denotes no activity; type: functional, organism-based; parameters: dose 15 mg/kg; method in brief: as §1
[57] = target: T1, Glutathione S-transferase (Plasmodium yoelii yoelii); test: as §2; conditions: concentration not given here; method in brief: as §8
[58] = test system: Plasmodium yoelii nigeriensis; test: In Vitro inhibition of Heme Oxygenase in Cell-free parasite Plasmodium yoelii at concentration 50 uM;NI denotes nil inhibition; type: functional; method in brief: as §4
[59] = test system: Plasmodium yoelii nigeriensis; test: In Vitro inhibition of Heme Oxygenase in Cell-free parasite Plasmodium yoelii at concentration 100 uM;NI denotes nil inhibition; type: functional; method in brief: as §4

For `CCN(CC)CCCN1CC/C(=C\c2ccc(OC)cc2)C1`, the Parasites (Plasmodium yoelii [1]) was 80%, the Mean survival time (Plasmodium yoelii [2]) was 1 and the Mean survival time (Plasmodium yoelii [3]) was 1. It also gave a Mean (Plasmodium berghei [4]) of 7.32 nM/h/mg, a Mean (Plasmodium berghei [5]) of 321 pmol/mg and a Mean [6] of 43.3 pmol/mg. The inhibition [7] was 99%, the Mean (Plasmodium yoelii [8]) was 109 pmol/mg and the Mean (Plasmodium berghei [9]) was 344 pmol/mg. The NI (Plasmodium yoelii [10]) was “No inhibition”, the Parasites (Plasmodium berghei [11]) was 5% and the Mean survival time (Plasmodium yoelii [12]) was 1. It also gave an inhibition [13] of 48%, a Mean [14] of 109 pmol/mg and a Mean survival time (Plasmodium berghei [15]) of 22 days. The Parasites (Plasmodium yoelii [16]) was 2%, the Parasites (Plasmodium berghei [17]) was >30% and the Mean (Plasmodium yoelii [18]) was 10.2 nM/h/mg. For the same molecule, the Mean (Plasmodium yoelii [19]) was 172 pmol/mg, the inhibition [20] was 64% and the NI (Plasmodium berghei [21]) was “No inhibition”. For the same molecule, the Parasites (Plasmodium berghei [22]) was 22%, the Mean (Plasmodium berghei [23]) was 60.3 pmol/mg and the Parasites (Plasmodium berghei [24]) was 5%. The Mean (Plasmodium berghei [25]) was 80.2 nM/h/mg, the Mean (Plasmodium yoelii [26]) was 218 pmol/mg and the Parasites (Plasmodium berghei [27]) was 17%. For the same molecule, the Mean survival time (Plasmodium berghei [28]) was 22 days, the NI (Plasmodium berghei [29]) was “No inhibition” and the Parasites (Plasmodium yoelii [30]) was 80%. The Parasites (Plasmodium berghei [31]) was >30%, the inhibition [32] was 87% and the Mean (Plasmodium berghei [33]) was 101 pmol/mg. The NS (Plasmodium yoelii [34]) was “No survivors”, the Parasites (Plasmodium yoelii [35]) was 80% and the inhibition (Mus musculus [36]) was 31%. For the same molecule, the inhibition (Mus musculus [37]) was 21%, the Parasites (Plasmodium berghei [38]) was 5% and the NS (Plasmodium yoelii [39]) was “No survivors”. For the same molecule, the Mean (Plasmodium yoelii [40]) was 102 nM/h/mg, the Parasites (Plasmodium berghei [41]) was 22% and the Mean survival time (Plasmodium yoelii [42]) was > 1 month. The Parasites (Plasmodium berghei [43]) was >30%, the Parasites (Plasmodium yoelii [44]) was 2% and the NI (Plasmodium yoelii [45]) was “No inhibition”. The Parasites (Plasmodium berghei [46]) was 5%, the Mean (Plasmodium berghei [47]) was 51.4 pmol/mg and the NA (Plasmodium yoelii [48]) was “inactive”. The Mean (Plasmodium berghei [49]) was 71.1 pmol/mg, the Parasites (Plasmodium yoelii [50]) was 2% and the Mean survival time (Plasmodium berghei [51]) was 22 days. The Mean [52] was 45.1 pmol/mg, the Inhibition [53] was 100% and the NI [54] was “No inhibition”. The Parasites (Plasmodium yoelii [55]) was 2% and the NA (Plasmodium berghei [56]) was “inactive”.

`CCN(CC)CCCN1CC/C(=C\c2ccc(OCCN3CCCC3)cc2)C1` showed an inhibition [13] of 100%, an inhibition [20] of 100% and an inhibition [57] of 90%. For the same molecule, the NI [58] was “No inhibition”, the inhibition [32] was 100% and the NI [59] was “No inhibition”. The Inhibition [53] was 79% and the NI [54] was “No inhibition”.
